Results reported in ChEMBL document CHEMBL4130594 (ACS Med Chem Lett, 2017).

What was measured:
[1] = 1-octanol/phosphate buffered saline distribution coefficient, log D of the compound at 400000 cpm at pH 7.4 by gamma counting method; assay type: physicochemical
[2] = Drug uptake in human PC3 cells at 100000 cpm preincubated for 2 hrs measured up to 8 hrs under hypoxic condition by gamma counting analysis; assay type: ADME, cell-based; details: pc-3, 8 h
[3] = Drug uptake in human DU145 cells at 100000 cpm preincubated for 2 hrs measured up to 8 hrs under hypoxic condition by gamma counting analysis; assay type: ADME, cell-based; details: du-145, 8 h
[4] = Drug uptake in human PC3 cells at 100000 cpm preincubated for 2 hrs measured up to 8 hrs under normoxic condition by gamma counting analysis; assay type: ADME, cell-based; details: pc-3, 8 h
[5] = Drug uptake in human DU145 cells at 100000 cpm preincubated for 2 hrs measured up to 8 hrs under normoxic condition by gamma counting analysis; assay type: ADME, cell-based; details: du-145, 8 h
PC-3 [6] = assay: Cytotoxicity against human PC3 cells incubated for 2 hrs under hypoxic condition measured after 72 hrs by Alamar blue assay; assay type: functional, cell-based
Outline: (§1)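 DU145 and PC-3 cells exposed 2 h under hypoxia (N2) or normoxia (air). IC50 determined. Mean ± SEM of two or more independent experiments, each in quintuplicate.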

DU-145 [7] = assay: Cytotoxicity against human DU145 cells incubated for 2 hrs under hypoxic condition measured after 72 hrs by Alamar blue assay; assay type: functional, cell-based; outline: as §1
PC-3 [8] = assay: Cytotoxicity against human PC3 cells incubated for 2 hrs under normoxic condition measured after 72 hrs by Alamar blue assay; assay type: functional, cell-based; outline: as §1
DU-145 [9] = assay: Cytotoxicity against human DU145 cells incubated for 2 hrs under normoxic condition measured after 72 hrs by Alamar blue assay; assay type: functional, cell-based; outline: as §1
PC-3 [10] = assay: Selectivity index, ratio of IC50 for human PC3 cells under normoxic condition to IC50 for human PC3 cells under hypoxic condition; assay type: functional
Outline: (§2)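 Hypoxia cytotoxicity ratio = IC50(air)/IC50(N2), from IC50 values after 2 h exposure of DU145 or PC-3 cells. Based on two or more independent experiments in quintuplicate.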

DU-145 [11] = assay: Selectivity index, ratio of IC50 for human DU145 cells under normoxic condition to IC50 for human DU145 cells under hypoxic condition; assay type: functional; outline: as §2

Row | Structure (SMILES) | logD [1] | Drug uptake [2] [%] | Drug uptake [3] [%] | Drug uptake [4] [%] | Drug uptake [5] [%] | IC50 (PC-3 [6]) [µM] | IC50 (DU-145 [7]) [µM] | IC50 (PC-3 [8]) [µM] | IC50 (DU-145 [9]) [µM] | Ratio IC50 (PC-3 [10]) | Ratio IC50 (DU-145 [11])
1 | Cn1c(COP(=O)(N(CCBr)Cc2cn(Cc3ccccc3)nn2)N(CCBr)Cc2nnn(Cc3ccccc3)c2[125I])cnc1[N+](=O)[O-] (stereo unspecified) | 0.55 | 4 | 4 | 2 | 2 | – | – | – | – | – | –
2 | Cn1c(COP(=O)(NCCBr)NCCBr)cnc1[N+](=O)[O-] [EVOFOSFAMIDE] | – | – | – | – | – | 6.49 | 4.14 | 687 | 842 | 106 | 203
